# Test results as given in ChEMBL document CHEMBL1629485, “Lead identification of conformationally restricted β-lactam type combretastatin analogues: synthesis, antiproliferative activity and tubulin targeting effects” (Eur J Med Chem, 2010).
# Experiments:
# MCF7 [1] = experiment: Antiproliferative activity against human MCF7 cells expressing estrogen receptor after 72 hrs by MTT assay; type: functional, cell-based; conditions: MCF7, 72 h
# MDA-MB-231 [2] = experiment: Antiproliferative activity against estrogen receptor deficient human MDA-MB-231 cells after 72 hrs by MTT assay; type: functional, cell-based; conditions: MDA-MB-231, 72 h
# How it was run: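 MCF-7 grown in Eagle's MEM with 10% FBS, 2 mM L-glutamine, penicillin/streptomycin and 1% non-essential amino acids; MDA-MB-231 grown in DMEM with 10% FBS, 2 mM L-glutamine and penicillin/streptomycin. Seeded at 2.5 × 10⁴ cells/mL, 24 h at 37 °C. Ethanol-stock compound, 1 nM–100 μM, 72 h, ethanol 1% v/v vehicle. MTT at 1 mg/mL final, 2 h dark, 37 °C, DMSO solubilised. Viability vs untreated control. IC50 is mean of three experiments in triplicate.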
# MCF7 [3] = experiment: Cytotoxicity against human MCF7 cells expressing estrogen receptor assessed as LDH release at 10 uM; type: functional
# How it was run: (§1)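 After compound treatment, LDH was measured with a commercial LDH kit. Result is % cell lysis at 10 μM compound.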
# MDA-MB-231 [4] = experiment: Cytotoxicity against estrogen receptor deficient human MDA-MB-231 cells assessed as LDH release at 10 uM; type: functional; how it was run: as §1
SMILES,IC50 (MCF7 [1]) [nM],IC50 (MDA-MB-231 [2]) [µM],Activity (MCF7 [3]) [%],Activity (MDA-MB-231 [4]) [%]
COc1ccc(N2C(=O)CC2c2cc(OC)c(OC)c(OC)c2)cc1O (configuration not stated),250,0.27,2.3,6.6
COc1ccc(C2C(C)C(=O)N2c2cc(OC)c(OC)c(OC)c2)cc1O (configuration not stated),10,0.047,15,25
COc1ccc(C2N(c3cc(OC)c(OC)c(OC)c3)C(=O)C2(C)C)cc1O (configuration not stated),130,1.67,12,20
COc1ccc(N2C(=O)C(C)C2c2cc(OC)c(OC)c(OC)c2)cc1O (configuration not stated),2960,13,17,0
COc1ccc(N2C(=O)C(C)(C)C2c2cc(OC)c(OC)c(OC)c2)cc1O (configuration not stated),4040,3.19,11.5,12.1
COc1cc(N2C(=O)CC2c2ccc(F)cc2)cc(OC)c1OC (configuration not stated),26000,25.9,0,6.3
COc1cc(OC)c(C2CC(=O)N2c2cc(OC)c(OC)c(OC)c2)cc1OC (configuration not stated),63700,38.5,2.2,0
COc1ccc(C2CC(=O)N2c2cc(OC)c(OC)c(OC)c2)cc1 (configuration not stated),39,0.21,1.5,1.1
COc1ccc(C2C(C)C(=O)N2c2cc(OC)c(OC)c(OC)c2)cc1 (configuration not stated),47,0.127,5.7,4.5
COc1ccc(C2N(c3cc(OC)c(OC)c(OC)c3)C(=O)C2(C)C)cc1 (configuration not stated),265,1.15,12,16
COc1cc(C2CC(=O)N2c2cc(OC)c(OC)c(OC)c2)cc(OC)c1OC (configuration not stated),168000,94.4,1.9,0
COc1cc(N2C(=O)CC2c2ccc(OC)c(OC)c2OC)cc(OC)c1OC (configuration not stated),310,2.83,8,9
COc1ccc(C2CC(=O)N2c2cc(OC)c(OC)c(OC)c2)cc1OC (configuration not stated),1640,0.97,5,15
COc1ccc(C2C(C)C(=O)N2c2cc(OC)c(OC)c(OC)c2)cc1OC (configuration not stated),2960,8.84,7.5,6.1
COc1ccc(C2N(c3cc(OC)c(OC)c(OC)c3)C(=O)C2(C)C)cc1OC (configuration not stated),344,1.46,14,12
COc1cc(N2C(=O)CC2c2cccs2)cc(OC)c1OC (configuration not stated),21600,34.5,20,15
COc1ccc2cc(C3CC(=O)N3c3cc(OC)c(OC)c(OC)c3)ccc2c1 (configuration not stated),1510,13.2,13.5,18
COc1ccc(C2CC(=S)N2c2cc(OC)c(OC)c(OC)c2)cc1 (configuration not stated),1120,4.5,16,3
COc1ccc(C2C(C)C(=S)N2c2cc(OC)c(OC)c(OC)c2)cc1 (configuration not stated),890,9.26,3.2,5.1
COc1ccc(C2N(c3cc(OC)c(OC)c(OC)c3)C(=S)C2(C)C)cc1 (configuration not stated),350,1.33,5.5,8
COc1ccc(/C=C\c2cc(OC)c(OC)c(OC)c2)cc1O [COMBRETASTATIN A4],,,5.6,4.3
